Laboratory results: ChEMBL document CHEMBL2146366, “Discovery of microsomal triglyceride transfer protein (MTP) inhibitors with potential for decreased active metabolite load compared to dirlotapide” (Bioorg Med Chem Lett, 2011)

Columns and labels:
[1] = Fraction unbound in human HepG2 cells by equilibrium dialysis; assay type: ADME, cell-based
How it was run: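 Protein binding was measured by equilibrium dialysis under the conditions of the apoB secretion assay in human HepG2 cells, to give unbound fraction.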

Rattus norvegicus [2] = assay: Antiobesity activity in high fat diet-induced obese Sprague-Dawley rat assessed as reduction in body weight at 10 mg/kg, po administered daily for 3 days relative to dirlotapide; assay type: functional; design: scale not given: the % may be the effect or the level left
Rattus norvegicus [3] = assay: Antiobesity activity in high fat diet-induced obese Sprague-Dawley rat assessed as reduction of triglyceride accumulation in liver at 10 mg/kg, po administered daily for 3 days relative to dirlotapide; assay type: functional; design: scale not given: the % may be the effect or the level left
How it was run: (§1)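 Male Sprague–Dawley rats (~300 g, n = 5 per group) were acclimatized for seven days to a high-fat diet (45% kcal from fat). They received three consecutive daily oral gavage doses 1.5 h before the dark cycle. Vehicle was SEDDS:H2O 10:90, with SEDDS made of Miglyol 812 10%, triacetin 30%, polysorbate 80 20% and Capmul MCM 30%. Food intake was recorded during dosing, and liver TG was measured afterwards, both against vehicle.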

Rattus norvegicus [4] = assay: Antiobesity activity in high fat diet-induced obese Sprague-Dawley rat assessed as reduction of food intake at 10 mg/kg, po administered daily for 3 days relative to dirlotapide; assay type: functional; design: scale not given: the % may be the effect or the level left; how it was run: as §1
Rattus norvegicus [5] = assay: Antiobesity activity in high fat diet-induced obese Sprague-Dawley rat assessed as reduction in body weight at 10 mg/kg, po administered daily for 3 days relative to control; assay type: functional; design: scale not given: the % may be the effect or the level left
Rattus norvegicus [6] = assay: Antiobesity activity in high fat diet-induced obese Sprague-Dawley rat assessed as reduction of food intake at 10 mg/kg, po administered daily for 3 days relative to control; assay type: functional; design: scale not given: the % may be the effect or the level left; how it was run: as §1
Rattus norvegicus [7] = assay: Antiobesity activity in high fat diet-induced obese Sprague-Dawley rat assessed as reduction of triglyceride accumulation in liver at 10 mg/kg, po administered daily for 3 days relative to control; assay type: functional; design: scale not given: the % may be the effect or the level left; how it was run: as §1
Rattus norvegicus [8] = assay: Antiobesity activity in high fat diet-induced obese Sprague-Dawley rat assessed as reduction of food intake at 30 mg/kg, po administered daily for 3 days relative to control; assay type: functional; design: scale not given: the % may be the effect or the level left; how it was run: as §1
Rattus norvegicus [9] = assay: Antiobesity activity in high fat diet-induced obese Sprague-Dawley rat assessed as reduction of food intake at 30 mg/kg, po qd for 7 days relative to control; assay type: functional; design: scale not given: the % may be the effect or the level left
How it was run: (§2)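 Seven-day rat study: once-daily oral dosing at 3, 10 or 30 mg/kg, with 1, 3 and 100 mg/kg also used for one series. Compounds were given as spray-dried dispersions in hydroxypropylmethylcellulose acetate succinate. Food intake, body weight, liver TG and serum ALT were measured against vehicle. Systemic exposure was reported as AUC (ng h/mL). Significance versus vehicle was set at P ≤ 0.05.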

Rattus norvegicus [10] = assay: Antiobesity activity in high fat diet-induced obese Sprague-Dawley rat assessed as reduction of triglyceride accumulation in liver at 10 mg/kg, po qd for 7 days relative to control; assay type: functional; design: scale not given: the % may be the effect or the level left; how it was run: as §2
Rattus norvegicus [11] = assay: Antiobesity activity in po dosed high fat diet-induced obese Sprague-Dawley rat assessed as reduction of body weight administered daily for 3 days; assay type: functional; settings: 72 h, read-out: MED
[12] = Oral bioavailability in beagle dog at 2.5 mg/kg; assay type: ADME, organism-based, Canis lupus familiaris; settings: in vivo
[13] = AUC in high fat diet-induced obese Sprague-Dawley rat at 10 mg/kg, po qd for 7 days; assay type: ADME, organism-based; design: dose 10 mg/kg, route oral; settings: plasma; how it was run: as §2
Rattus norvegicus [14] = assay: Antiobesity activity in high fat diet-induced obese Sprague-Dawley rat assessed as reduction of body weight at 30 mg/kg, po qd for 7 days; assay type: functional; design: scale not given: the % may be the effect or the level left; how it was run: as §2
[15] = Oral bioavailability in rat at 30 mg/kg; assay type: ADME, organism-based; settings: in vivo
Rattus norvegicus [16] = assay: Toxicity in high fat diet-induced obese Sprague-Dawley rat assessed as change in serum ALT level at 30 mg/kg, po qd for 7 days relative to control; assay type: organism-based; design: dose 30 mg/kg, route oral; settings: in vivo, 168 h
How it was run: (§3)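 Seven-day study in high-fat-diet rats. Compound was given once daily by mouth as a spray-dried dispersion, with vehicle controls. Serum ALT was measured alongside food intake, body weight, liver TG and systemic exposure (AUC). ALT is expressed as % change versus vehicle, with significance set at P ≤ 0.05.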

Rattus norvegicus [17] = assay: Antiobesity activity in high fat diet-induced obese Sprague-Dawley rat assessed as reduction of food intake at 10 mg/kg, po qd for 7 days relative to control; assay type: functional; design: scale not given: the % may be the effect or the level left; how it was run: as §2
Rattus norvegicus [18] = assay: Antiobesity activity in po dosed high fat diet-induced obese Sprague-Dawley rat assessed as reduction of food intake administered daily for 3 days; assay type: functional; settings: 72 h, read-out: MED; how it was run: as §1
Rattus norvegicus [19] = assay: Toxicity in high fat diet-induced obese Sprague-Dawley rat assessed as change in serum ALT level at 10 mg/kg, po qd for 7 days relative to control; assay type: organism-based; design: dose 10 mg/kg, route oral; settings: in vivo, 168 h; how it was run: as §3
[20] = AUC in high fat diet-induced obese Sprague-Dawley rat at 30 mg/kg, po qd for 7 days; assay type: ADME, organism-based; design: dose 30 mg/kg, route oral; settings: plasma; how it was run: as §2
Rattus norvegicus [21] = assay: Antiobesity activity in high fat diet-induced obese Sprague-Dawley rat assessed as reduction of body weight at 10 mg/kg, po qd for 7 days relative to control; assay type: functional; design: scale not given: the % may be the effect or the level left; how it was run: as §2
Rattus norvegicus [22] = assay: Antiobesity activity in high fat diet-induced obese Sprague-Dawley rat assessed as triglyceride accumulation in liver at 30 mg/kg, po administered daily for 3 days relative to control; assay type: functional; how it was run: as §1
Rattus norvegicus [23] = assay: Antiobesity activity in high fat diet-induced obese Sprague-Dawley rat assessed as reduction in body weight at 30 mg/kg, po administered daily for 3 days relative to control; assay type: functional; design: scale not given: the % may be the effect or the level left
Rattus norvegicus [24] = assay: Antiobesity activity in po dosed high fat diet-induced obese Sprague-Dawley rat assessed as reduction of reduction of triglyceride accumulation in liver administered daily for 3 days; assay type: functional; settings: 72 h, read-out: MED
How it was run: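 Male Sprague–Dawley rats (about 300 g; n = 5 per group) were acclimatized for seven days to a high-fat diet (45% kcal from fat). They received three consecutive daily oral gavage doses in SEDDS:H₂O 10:90 vehicle 1.5 h before the dark cycle. Food intake was recorded, and liver TG was then measured against the vehicle group.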

Rattus norvegicus [25] = assay: Antiobesity activity in high fat diet-induced obese Sprague-Dawley rat assessed as reduction of triglyceride accumulation in liver at 30 mg/kg, po qd for 7 days relative to control; assay type: functional; design: scale not given: the % may be the effect or the level left; how it was run: as §2

SMILES | fraction unbound [1] | Activity (Rattus norvegicus [2]) [%] | Activity (Rattus norvegicus [3]) [%] | Activity (Rattus norvegicus [4]) [%] | Activity (Rattus norvegicus [5]) [%] | Activity (Rattus norvegicus [6]) [%] | Activity (Rattus norvegicus [7]) [%] | further results
CC(C)(CO)c1ccc(-c2ccccc2C(=O)Nc2ccc3cc(C(=O)N[C@H](C(=O)NCc4ccc(F)cc4)c4ccccc4)ccc3n2)cc1 | 0.0135 | – | – | – | – | – | – | –
CN(Cc1ccc(F)cc1)C(=O)[C@@H](NC(=O)c1ccc2nc(NC(=O)c3ccccc3-c3ccc(O)cc3)ccc2c1)c1ccccc1 | 0.0095 | – | – | – | – | – | – | –
CNC(=O)[C@@H](NC(=O)c1cc2cc(NC(=O)c3ccccc3-c3ccc(C(F)(F)F)cc3)ccc2n1C)c1ccccc1 | 0.21 | 115 | 112 | 43 | 106 | 40 | 147 | –
CC(Oc1ccc(-c2ccccc2C(=O)Nc2ccc3cc(C(=O)N[C@H](C(=O)N(C)Cc4ccc(F)cc4)c4ccccc4)ccc3n2)cc1)C(=O)O (some centres not stated) | 0.022 | – | – | – | – | – | – | –
CN(Cc1ccc(F)cc1)C(=O)[C@@H](NC(=O)c1ccc2nc(NC(=O)c3ccccc3-c3ccc(C(F)(F)F)cc3)ccc2c1)c1ccccc1 | 0.0014 | 8 | 70 | 11 | 96 | 43 | 88 | –
CC(C)Oc1ccc(-c2ccccc2C(=O)Nc2ccc3cc(C(=O)N[C@H](C(=O)NCc4ccc(F)cc4)c4ccccc4)ccc3n2)cc1 | 0.0061 | – | – | – | – | – | – | –
CN(Cc1ccc(F)cc1)C(=O)[C@@H](NC(=O)c1ccc2nc(NC(=O)c3ccccc3-c3ccc(C(C)(C)CO)cc3)ccc2c1)c1ccccc1 | 0.023 | – | – | – | – | – | – | –
CNC(=O)[C@@H](NC(=O)c1ccc2nc(NC(=O)c3ccccc3-c3ccc(OC(C)C)cc3)ccc2c1)c1ccccc1 | 0.16 | – | – | – | – | – | – | –
CC(C)Oc1ccc(-c2ccccc2C(=O)Nc2ccc3cc(C(=O)N[C@H](C(=O)N(C)Cc4ccc(F)cc4)c4ccccc4)ccc3n2)cc1 | 0.0038 | 88 | 111 | 28 | 56 | 30 | 16 | Activity (Rattus norvegicus [8]): 45%; Activity (Rattus norvegicus [9]): 25%; Activity (Rattus norvegicus [10]): 113%; minimal effective dose (Rattus norvegicus [11]): 3 mg/kg; bioavailability [12]: < 3%; AUC at 168 h [13]: 51 ng·h/mL; Activity (Rattus norvegicus [14]): 148%; bioavailability [15]: < 3%; Activity (Rattus norvegicus [16]): 191%; Activity (Rattus norvegicus [17]): 21%; minimal effective dose (Rattus norvegicus [18]): 3 mg/kg; Activity (Rattus norvegicus [19]): 10%; AUC at 168 h [20]: 47 ng·h/mL; Activity (Rattus norvegicus [21]): 82%; Activity (Rattus norvegicus [22]): 15%; Activity (Rattus norvegicus [23]): 152%; minimal effective dose (Rattus norvegicus [24]): 3 mg/kg; Activity (Rattus norvegicus [25]): 184%
Cn1c(C(=O)N[C@H](C(N)=O)c2ccccc2)cc2cc(NC(=O)c3ccccc3-c3ccc(C(F)(F)F)cc3)ccc21 | 0.23 | 115 | 112 | 43 | 108 | 37 | 87 | –
CC(CO)Oc1ccc(-c2ccccc2C(=O)Nc2ccc3cc(C(=O)N[C@H](C(=O)N(C)Cc4ccc(F)cc4)c4ccccc4)ccc3n2)cc1 (some centres not stated) | 0.013 | – | – | – | – | – | – | –
CN(Cc1ccc(F)cc1)C(=O)[C@@H](NC(=O)c1ccc2nc(NC(=O)c3ccccc3-c3ccc(C(C)(C)C(=O)O)cc3)ccc2c1)c1ccccc1 | 0.0088 | – | – | – | – | – | – | –
CC(C)c1ccc(-c2ccccc2C(=O)Nc2ccc3cc(C(=O)N[C@H](C(=O)N(C)Cc4ccc(F)cc4)c4ccccc4)ccc3n2)cc1 | 0.0011 | 8 | 70 | 11 | 91 | 38 | 16 | –
Cc1ccc(-c2ccccc2C(=O)Nc2ccc3cc(C(=O)N[C@H](C(=O)N(C)Cc4ccc(F)cc4)c4ccccc4)ccc3n2)cc1 | 0.0043 | 117 | 216 | 50 | 75 | 38 | 43 | –
CNC(=O)[C@@H](NC(=O)c1ccc2nc(NC(=O)c3ccccc3-c3ccc(C(C)(C)C)cc3)ccc2c1)c1ccccc1 | 0.038 | – | – | – | – | – | – | –
CC(C)(C)c1ccc(-c2ccccc2C(=O)Nc2ccc3cc(C(=O)N[C@H](C(=O)NCc4ccc(F)cc4)c4ccccc4)ccc3n2)cc1 | 0.0023 | – | – | – | – | – | – | –
CC(C)(C(=O)O)c1ccc(-c2ccccc2C(=O)Nc2ccc3cc(C(=O)N[C@H](C(=O)NCc4ccc(F)cc4)c4ccccc4)ccc3n2)cc1 | 0.0211 | – | – | – | – | – | – | –
CN(Cc1ccc(F)cc1)C(=O)[C@@H](NC(=O)c1ccc2nc(NC(=O)c3ccccc3-c3ccc(OC(C)(C)C)cc3)ccc2c1)c1ccccc1 | – | 95 | 112 | 38 | 108 | 40 | 72 | –
